Columns and labels:
Hepatitis C virus [1] = experiment: Antiviral activity against E1 and E2 envelope protein expressing HCV infected in HepG2 cells assessed as inhibition of viral invasion at 10 uM after 24 hrs by SEAP reporter gene assay; format: functional, Hepacivirus hominis; conditions: HepG2, 24 h
Summary of the method: (§1)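 HepG2 cells seeded at 9.0 × 10⁴ cells/mL in DMEM with 10% FBS were grown 24 h at 37 °C under 5% CO₂. Samples in DMSO were diluted in medium (final DMSO 1.0%) and added 1 h before inoculation. After a further 24 h, supernatant SEAP activity was read by fluorescence.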

Hepatitis C virus [2] = experiment: Antiviral activity against E1 and E2 envelope protein expressing HCV infected in HepG2 cells assessed as inhibition of viral invasion at 3 uM after 24 hrs by SEAP reporter gene assay; format: functional, Hepacivirus hominis; conditions: HepG2, 24 h; summary of the method: as §1
Hepatitis C virus [3] = experiment: Antiviral activity against E1 and E2 envelope protein expressing HCV infected in HepG2 cells assessed as inhibition of viral invasion at 1 uM after 24 hrs by SEAP reporter gene assay; format: functional, Hepacivirus hominis; conditions: HepG2, 24 h; summary of the method: as §1
Hepatitis C virus [4] = experiment: Antiviral activity against G envelope protein expressing HCV infected in HepG2 cells assessed as inhibition of viral invasion at 10 uM after 24 hrs by SEAP reporter gene assay; format: functional, Hepacivirus hominis; conditions: HepG2, 24 h; summary of the method: as §1
Hepatitis C virus [5] = experiment: Antiviral activity against G envelope protein expressing HCV infected in HepG2 cells assessed as inhibition of viral invasion at 3 uM after 24 hrs by SEAP reporter gene assay; format: functional, Hepacivirus hominis; conditions: HepG2, 24 h; summary of the method: as §1
Hepatitis C virus [6] = experiment: Antiviral activity against G envelope protein expressing HCV infected in HepG2 cells assessed as inhibition of viral invasion at 1 uM after 24 hrs by SEAP reporter gene assay; format: functional, Hepacivirus hominis; conditions: HepG2, 24 h; summary of the method: as §1
[7] = Growth inhibition of human HepG2 cells at 10 uM; format: cell-based; conditions: read-out: GI

Row | Structure (SMILES) | inhibition at 10 µM (Hepatitis C virus [1]) [%] | inhibition at 3 µM (Hepatitis C virus [2]) [%] | inhibition at 1 µM (Hepatitis C virus [3]) [%] | inhibition at 10 µM (Hepatitis C virus [4]) [%] | inhibition at 3 µM (Hepatitis C virus [5]) [%] | inhibition at 1 µM (Hepatitis C virus [6]) [%] | inhibition at 10 µM [7] [%]
1 | O=C(OC[C@H]1OC(O)[C@H](OC(=O)c2cc(O)c(O)c(O)c2)[C@@H](OC(=O)c2cc(O)c(O)c(O)c2)[C@@H]1OC(=O)c1cc(O)c(O)c(O)c1)c1cc(O)c(O)c(O)c1 (stereo not given in full) | 43.7 | 20.8 | 9.1 | 51.2 | 40.7 | 16 | –
2 | O=C(O[C@@H]1O[C@@H]2COC(=O)c3cc(O)c(O)c(O)c3-c3c(cc(O)c(O)c3O)C(=O)O[C@H]2[C@H](OC(=O)c2cc(O)c(O)c(O)c2)[C@H]1OC(=O)c1cc(O)c(O)c(O)c1)c1cc(O)c(O)c(O)c1 [EUGENIIN] | 92.8 | 51.3 | 18.4 | 35.7 | 21.2 | 17.2 | –
3 | O=C1OC[C@H]2OC(O)[C@@H]3OC(=O)c4cc(O)c(O)c(O)c4-c4c(cc(O)c(O)c4O)C(=O)O[C@H]3[C@@H]2OC(=O)c2cc(O)c(O)c(O)c2-c2c1cc(O)c(O)c2O (stereo not given in full) [PEDUNCULAGIN] | 81.1 | 58.8 | 14.6 | 30.9 | 14.8 | 9.4 | –
4 | O=C(OC[C@H]1O[C@@H](OC(=O)c2cc(O)c(O)c(O)c2)[C@H](OC(=O)c2cc(O)c(O)c(O)c2)[C@@H](OC(=O)c2cc(O)c(O)c(O)c2)[C@@H]1OC(=O)c1cc(O)c(O)c(O)c1)c1cc(O)c(O)c(O)c1 [PENTAGALLOYL GLUCOSE] | 72.3 | 28.9 | 4.2 | 40.7 | 22.8 | 5 | –
5 | O=C(O[C@H]1[C@@H]2OC(=O)c3cc(O)c(O)c(O)c3-c3c(cc(O)c(O)c3O)C(=O)OC[C@H]2OC(O)[C@@H]1OC(=O)c1cc(O)c(O)c(O)c1)c1cc(O)c(O)c(O)c1 (stereo not given in full) [Tellimagrandin I] | – | – | – | – | – | – | 15.6

— ChEMBL document CHEMBL1154968, “Tellimagrandin I, HCV invasion inhibitor from Rosae Rugosae Flos” (Bioorg Med Chem Lett, 2010)
